Assay results: publication PMC6923438 (Saudi Journal of Biological Sciences, 2019)

Legend:
[1] = system: gut microbiota; experiment: 16S rRNA gene sequencing of caecal content, STZ induced diabetic rats; type: in vivo; settings: STZ + Gli (2.5 mg/kg)
[2] = system: STZ-induced T1DM; type: in vivo; settings: glibenclamide group (2.5 mg/kg), STZ induced mice
Summary of the method: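 Swiss albino mice (20 ± 5 g, either sex) were given STZ 40 mg/kg i.p. for 5 days; mice with fasting glucose >220 mg/dl were taken as diabetic (18/group). They were dosed orally once daily for 2 weeks. Tail-vein glucose (glucometer) and body weight were recorded at intervals; weight loss was taken as day 1 versus pre-sacrifice weight. Liver and kidneys were weighed at sacrifice for organ index.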

[3] = system: 3T3-L1 adipocyte; experiment: Glucose consumption in 3T3-L1 adipocyte; type: cell-based
[4] = system: STZ-induced T1DM; experiment: Pancreatic islet mass and pancreas histopathology in STZ-induced T1DM; type: in vivo, mice
Summary of the method: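 STZ-diabetic mice (40 mg/kg i.p. × 5 days; glucose >220 mg/dl) were gavaged daily for 2 weeks with test compound at 10 or 20 mg/kg, or glibenclamide 2.5 mg/kg. Pancreas was formalin-fixed, paraffin-embedded, cut at 5 µm and stained with H&E. Islet mass was calculated as pancreas weight × relative β-cell area on slides; ANOVA versus model group.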

[5] = system: 3T3-L1 preadipocyte; experiment: 3T3-L1 preadipocyte differentiation; type: cell-based; settings: Oil Red O, TG content; vs induced control
Summary of the method: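 3T3-L1 cells seeded at 2×10^4 cells/mL in 6-well plates. Differentiation was induced in DMEM with insulin (10 µg/mL), IBMX (0.5 mM), dexamethasone (1 µM) and 10% FBS for 48 h, then DMEM with insulin and FBS, then basic medium changed every 48 h. Test compound (12.5, 25, 50 µg/mL) was present throughout. Lipid droplets stained with Oil Red O 10 days after induction.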

## COc1ccc(Cl)cc1C(=O)NCCc1ccc(S(=O)(=O)NC(=O)NC2CCCCC2)cc1 [Glibenclamide, glibenclamide]
[1]
  Actinobacteria, 16S rRNA gene sequencing of caecal content: 0.35 ± 0.03
  Bacteroidates, 16S rRNA gene sequencing of caecal content: 0.28 ± 0.05
  Bacteroidetes, 16S rRNA gene sequencing of caecal content: 0.23 ± 0.09
  Bifldobacteriales, 16S rRNA gene sequencing of caecal content: 0.5 ± 0.04
  Burkholderiaies, 16S rRNA gene sequencing of caecal content: 0.34 ± 0.04
  Campylobacterioles, 16S rRNA gene sequencing of caecal content: 0.61 ± 0.09
  Clostridiales, 16S rRNA gene sequencing of caecal content: 0.29 ± 0.05
  Coriobacteriales, 16S rRNA gene sequencing of caecal content: 0.32 ± 0.09
  Cyanobacteria, 16S rRNA gene sequencing of caecal content: 0.3 ± 0.07
  Desulfovibrionales, 16S rRNA gene sequencing of caecal content: 0.25 ± 0.06
  Enterobacteriales, 16S rRNA gene sequencing of caecal content: 0.3 ± 0.06
  Eryslpelotrichales, 16S rRNA gene sequencing of caecal content: 0.5 ± 0.07
  Firmicutes, 16S rRNA gene sequencing of caecal content: 0.22 ± 0.07
  Lactibacllales, 16S rRNA gene sequencing of caecal content: 0.25 ± 0.03
  Proteobacteria, 16S rRNA gene sequencing of caecal content: 0.28 ± 0.04
  Selenomonadales, 16S rRNA gene sequencing of caecal content: 0.16 ± 0.03
  Verrucomicrobia, 16S rRNA gene sequencing of caecal content: 0.21 ± 0.07
  Verrucomicrobiales, 16S rRNA gene sequencing of caecal content: 0.36 ± 0.08
[2]
  renal index: 1.41 ± 0.13
[3]
  Glucose consumption (in words): significantly increased
[3]; 1 µg/mL
  Glucose consumption: 12.62 ± 0.67 mmol/L
[4]; STZ induced type I DM
  pancreas histopathology: almost similar histopathology effect
[4]; glibenclamide group (2.5 mg/kg), STZ induced mice
  β-cell mass: 1.5 ± 0.02
[5]
  3T3-L1 preadipocyte differentiation: significant differentiation
